According to ChEMBL document CHEMBL5584364, “Reaping the Chemical Diversity of Morinagamyces vermicularis Using Feature-Based Molecular Networking” (J Nat Prod, 2024):
Values after ≈ are worked out from the molar mass of the structure shown. Active and inactive are the calls of the source. No cut-off for these calls is given here.

Tests used:
[1] = system: Candida albicans; test: Antifungal activity against Candida albicans assessed as reduction in fungal growth incubated for overnight by serial dilution assay; type: functional
How it was run: (§1)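 MIC50 determined against five fungi (C. albicans, M. hiemalis, R. glutinis, S. pombe, W. anomalus), with nystatin as positive control. Values given in µg/mL; "–" means no inhibition under test conditions.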

[2] = system: Mucor hiemalis; test: Antifungal activity against Mucor hiemalis assessed as reduction in fungal growth incubated for overnight by serial dilution assay; type: functional; how it was run: as §1
[3] = system: Rhodotorula glutinis; test: Antifungal activity against Rhodotorula glutinis assessed as reduction in fungal growth incubated for overnight by serial dilution assay; type: functional; how it was run: as §1
[4] = system: Schizosaccharomyces pombe; test: Antifungal activity against Schizosaccharomyces pombe assessed as reduction in fungal growth incubated for overnight by serial dilution assay; type: functional; how it was run: as §1
[5] = system: Wickerhamomyces anomalus; test: Antifungal activity against Wickerhamomyces anomalus assessed as reduction in fungal growth incubated for overnight by serial dilution assay; type: functional; how it was run: as §1
[6] = system: Bacillus subtilis; test: Antibacterial activity against Bacillus subtilis assessed as reduction in microbial growth incubated for overnight by serial dilution assay; type: functional
How it was run: (§2)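 MIC50 determined against Gram-positive and Gram-negative bacteria. Positive controls: oxytetracycline for most bacteria, ciprobay for A. baumannii, gentamycin for Ps. aeruginosa. Values given in µg/mL; "–" means no inhibition under test conditions.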

[7] = system: Chromobacterium violaceum; test: Antibacterial activity against Chromobacterium violaceum assessed as reduction in microbial growth incubated for overnight by serial dilution assay; type: functional; how it was run: as §2
[8] = system: Escherichia coli; test: Antibacterial activity against Escherichia coli assessed as reduction in microbial growth incubated for overnight by serial dilution assay; type: functional; how it was run: as §2
[9] = system: Pseudomonas aeruginosa; test: Antibacterial activity against Pseudomonas aeruginosa assessed as reduction in microbial growth incubated for overnight by serial dilution assay; type: functional, organism-based; how it was run: as §2
[10] = system: Staphylococcus aureus; test: Antibacterial activity against Staphylococcus aureus assessed as reduction in microbial growth incubated for overnight by serial dilution assay; type: functional; how it was run: as §2
[11] = system: KB 3-1; test: (§3) Cytotoxicity against human KB-3-1 cells assessed as reduction in cell viability after 5 days by MTT assay; type: toxicity, cell-based; conditions: kb 3-1
How it was run: (§4)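 Cytotoxicity read by MTT method against mammalian cell lines (human endocervical adenocarcinoma KB 3.1, mouse fibroblast L929), with epothilone B as positive control. IC50 reported in µM.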

[12] = Cytotoxicity against mouse L929 cells assessed as reduction in cell viability after 5 days by MTT assay; type: toxicity, cell-based; how it was run: as §4
[13] = as §3; type: toxicity, cell-based; conditions: human, KB-3-1 cells; how it was run: as §4
[14] = system: Acinetobacter baumannii; test: Antibacterial activity against Acinetobacter baumannii assessed as reduction in microbial growth incubated for overnight by serial dilution assay

Compound | MIC [1] | MIC [2] | MIC [3] | MIC [4] | MIC ([5]; Hansenula anomala) | MIC [6] | Activity [7] | Activity [8] | Activity [9] | IC50 at 5 days [12] | MIC [10] | IC50 at 5 days [13] | further results
CN1C(=O)C23SSSC4c5ccccc5O[C@]41C(=O)N2O[C@]1(C[C@H](O)[C@H](O)CC1=O)[C@H]3O (stereo partly specified) | 66.6 µg/mL (≈ 134 µM) | 66.6 µg/mL (≈ 134 µM) | 66.6 µg/mL (≈ 134 µM) | 66.6 µg/mL (≈ 134 µM) | 33.3 µg/mL (≈ 66.8 µM) | 66.6 µg/mL | inactive | inactive | inactive | 50 µM |  |  | Activity [10]: inactive; IC50 [11]: Non-Toxic
CSC1c2ccccc2O[C@]12C(=O)N1O[C@]3(CCC=CC3=O)[C@@H](O)C1(SC)C(=O)N2C (stereo partly specified) |  |  |  |  |  | 66.6 µg/mL | inactive | inactive | inactive | 5 µM | 66.6 µg/mL | 15 µM | Activity [1]: inactive; Activity [2]: inactive; Activity [3]: inactive; Activity [4]: inactive; Activity [5]: inactive
CN(C)[C@@H]1C(O)=C(C(N)=O)C(=O)[C@@]2(O)C(O)=C3C(=O)c4c(O)cccc4[C@@](C)(O)[C@H]3[C@H](O)[C@@H]12 [OXYTETRACYCLINE] |  |  |  |  |  | 16.6 µg/mL |  |  |  |  | 0.83 µg/mL |  | MIC [7]: 0.83 µg/mL; MIC [8]: 3.3 µg/mL
GENTAMICIN |  |  |  |  |  |  |  |  |  |  |  |  | MIC [9]: 0.42 µg/mL
CN1C(=O)C23SSC4c5ccccc5O[C@]41C(=O)N2O[C@]1(C[C@H](O)[C@H](O)CC1=O)[C@H]3O (stereo partly specified) |  | 33.3 µg/mL (≈ 71.4 µM) | 66.6 µg/mL (≈ 143 µM) | 66.6 µg/mL (≈ 143 µM) | 66.6 µg/mL (≈ 143 µM) | 33.3 µg/mL | inactive | inactive | inactive | 58 µM | 33.3 µg/mL | 54 µM | Activity [1]: inactive
O=C(O)c1cn(C2CC2)c2cc(N3CCNCC3)c(F)cc2c1=O [CIPROFLOXACIN] |  |  |  |  |  |  |  |  |  |  |  |  | MIC [14]: 0.53 µg/mL
NYSTATIN | 16.6 µg/mL | 8.3 µg/mL | 2.1 µg/mL | 4.2 µg/mL |  |  |  |  |  |  |  |  | MIC [5]: 8.3 µg/mL
CN1C(=O)C23SSC4c5ccccc5O[C@]41C(=O)N2O[C@]1(C[C@H](O)C=CC1=O)[C@H]3O (stereo partly specified) | 66.6 µg/mL (≈ 149 µM) | 8 µg/mL (≈ 17.8 µM) | 33.3 µg/mL (≈ 74.3 µM) | 66.6 µg/mL (≈ 149 µM) | 33.3 µg/mL (≈ 74.3 µM) | 16.6 µg/mL |  | inactive | inactive | 42 µM | 8.3 µg/mL | 49 µM | MIC [7]: 16.6 µg/mL
C/C(=C\c1csc(C)n1)[C@@H]1C[C@@H]2O[C@@H]2CCC[C@H](C)[C@H](O)[C@@H](C)C(=O)C(C)(C)[C@H](O)CC(=O)O1 |  |  |  |  |  |  |  |  |  | 0.00052 µM |  | 4e-05 µM | 
